Source: BindingDB's records for doi:10.1016/j.ejmech.2013.06.039 (University of Salerno, 2013)

Tests used:
[1] = target: T1, Polyunsaturated fatty acid 5-lipoxygenase (Homo sapiens, UniProt P09917); test: Inhibition of human recombinant 5-LO expressed in Escherichia coli BL21 using arachidonic acid as substrate after 10 mins
T1 sequence (P09917 whole entry): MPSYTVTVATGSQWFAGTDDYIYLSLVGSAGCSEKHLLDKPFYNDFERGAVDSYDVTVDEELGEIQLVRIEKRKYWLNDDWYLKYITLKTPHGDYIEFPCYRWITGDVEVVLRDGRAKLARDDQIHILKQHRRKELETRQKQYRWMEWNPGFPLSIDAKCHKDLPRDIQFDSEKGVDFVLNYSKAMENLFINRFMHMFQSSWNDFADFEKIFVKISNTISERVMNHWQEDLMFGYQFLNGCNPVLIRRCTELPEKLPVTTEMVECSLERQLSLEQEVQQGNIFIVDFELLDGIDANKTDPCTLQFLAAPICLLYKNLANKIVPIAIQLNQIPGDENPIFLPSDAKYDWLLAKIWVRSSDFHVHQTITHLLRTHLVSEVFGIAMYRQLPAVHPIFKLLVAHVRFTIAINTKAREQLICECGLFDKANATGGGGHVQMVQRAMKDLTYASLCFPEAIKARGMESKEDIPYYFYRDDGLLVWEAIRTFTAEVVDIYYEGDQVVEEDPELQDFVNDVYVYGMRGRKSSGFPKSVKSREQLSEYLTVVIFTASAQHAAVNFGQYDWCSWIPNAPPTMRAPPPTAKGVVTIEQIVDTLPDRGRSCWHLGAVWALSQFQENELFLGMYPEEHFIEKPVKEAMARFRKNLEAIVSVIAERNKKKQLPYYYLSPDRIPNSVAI
In short: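 Purified 5-LO was diluted in PBS/EDTA and pre-incubated with compound for 5–10 min at 4 °C, then pre-warmed for 30 s at 37 °C. The reaction was started with 2 mM CaCl₂ plus AA, run 10 min at 37 °C and stopped with ice-cold methanol. Products were analysed by HPLC.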

[2] = target: T1, Polyunsaturated fatty acid 5-lipoxygenase; test: Inhibition of 5-LO in human PMNL using arachidonic acid as substrate preincubated for 15 mins
In short: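 PMNL were isolated from buffy coats by dextran sedimentation, Nycoprep centrifugation and hypotonic lysis of erythrocytes, then resuspended in PBS pH 7.4 with 1 mg/mL glucose and 1 mM CaCl₂. Cells were pre-incubated with compound for 15 min at 37 °C, then stimulated with A23187 plus AA for 10 min at 37 °C. 15-LO comes from eosinophils and 12-LO from adhering platelets in the preparation. After methanol/HCl stop and PGB₁ addition, metabolites were extracted and quantified by HPLC. Mean ± S.E.M., n = 3–4.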

Compound	IC50 [1] [µM]	IC50 [2] [µM]
O=C1C=C(Cc2ccccc2)C(=O)CC1=O	> 10	> 10
O=C1CC(=O)C(=O)C(CC2CCCCC2)C1=O	> 10	> 10
COC1=CC(=O)C(=O)C(Cc2ccc3ccccc3c2)C1=O (stereo not drawn)	> 10	> 10
COC1=CC(=O)C(=O)C(Cc2ccccc2)C1=O (stereo not drawn)	> 10	> 10
